Columns and labels:
[1] = target: T1, ATP-dependent translocase ABCB1 (Homo sapiens, UniProt P08183); assay: Inhibition of membrane efflux pump P-glycoprotein at 7 uM; assay type: functional
Method in brief: (§1)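 Rhodamine 123 uptake in L5178Y mouse T-cell lymphoma parental cells and the L5178YvMDR subline transfected with human MDR-1, at 2 × 10⁶ cells/mL in serum-free McCoy's 5A. Cells were preincubated with compound at room temperature, then given 5.2 μM rhodamine 123 (final) for 20 min at 37 °C and washed twice in PBS. Fluorescence of 1 × 10⁴ cells was read by flow cytometry. R = (MDR treated/untreated)/(parental treated/untreated), mean of two determinations.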

[2] = target: Cyclin-dependent kinase 5/CDK5 activator 1 (Homo sapiens) (UniProt Q00535+Q15078); assay: Inhibition of Cyclin-dependent kinase 5 (CDK5) at 10 uM; assay type: protein-complex assay
Sequence of Cyclin-dependent kinase 5/CDK5 activator 1 (Homo sapiens) (Q00535 whole entry): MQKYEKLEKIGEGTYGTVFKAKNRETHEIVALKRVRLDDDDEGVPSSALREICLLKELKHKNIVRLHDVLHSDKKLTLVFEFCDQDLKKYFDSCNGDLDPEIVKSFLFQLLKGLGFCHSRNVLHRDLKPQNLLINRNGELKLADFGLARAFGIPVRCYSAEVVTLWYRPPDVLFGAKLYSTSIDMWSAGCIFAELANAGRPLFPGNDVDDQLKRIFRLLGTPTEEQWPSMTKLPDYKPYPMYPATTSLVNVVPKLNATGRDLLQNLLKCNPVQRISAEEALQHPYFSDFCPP
Sequence of Cyclin-dependent kinase 5/CDK5 activator 1 (Homo sapiens) (Q15078 99-307 partner limits assumed): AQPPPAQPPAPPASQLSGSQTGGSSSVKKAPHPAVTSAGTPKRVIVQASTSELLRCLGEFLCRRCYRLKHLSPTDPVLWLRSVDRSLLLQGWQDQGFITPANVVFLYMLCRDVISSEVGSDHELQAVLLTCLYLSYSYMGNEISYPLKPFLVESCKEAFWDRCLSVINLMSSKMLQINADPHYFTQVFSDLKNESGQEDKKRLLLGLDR
Method in brief: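 Recombinant GST-tagged mammalian CDK5 and p25 mixed in equal amounts and purified. Assayed in the same homogenization buffer as CDK1/cyclin B (Mops pH 7.2, Mg2+, EGTA, DTT, phosphatase inhibitors) at 30 °C with 15 μM final ATP for 10 min. Phosphate incorporation measured with blanks subtracted. Percent inhibition at 10 μM test concentration, mean of two determinations.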

[3] = target: Cyclin-dependent kinase 1/cyclin B (Homo sapiens, UniProt O95067+P06493+P14635+Q8WWL7); assay: Inhibition of Cyclin-dependent kinase 1-cyclin B from M phase starfish (Marthasterias glacialis) oocytes; assay type: cell-based, Asteroidea, Oocyte
Sequence of Cyclin-dependent kinase 1/cyclin B (Homo sapiens, UniProt O95067+P06493+P14635+Q8WWL7) (P06493 whole entry): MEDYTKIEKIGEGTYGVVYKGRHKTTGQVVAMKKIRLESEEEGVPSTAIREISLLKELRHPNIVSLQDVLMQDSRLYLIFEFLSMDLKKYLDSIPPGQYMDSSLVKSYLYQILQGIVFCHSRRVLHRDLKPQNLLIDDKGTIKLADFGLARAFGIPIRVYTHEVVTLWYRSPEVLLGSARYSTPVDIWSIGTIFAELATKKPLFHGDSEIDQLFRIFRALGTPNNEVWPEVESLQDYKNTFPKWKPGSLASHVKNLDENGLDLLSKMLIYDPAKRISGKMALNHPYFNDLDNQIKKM
Sequence of Cyclin-dependent kinase 1/cyclin B (Homo sapiens, UniProt O95067+P06493+P14635+Q8WWL7) (P14635 whole entry): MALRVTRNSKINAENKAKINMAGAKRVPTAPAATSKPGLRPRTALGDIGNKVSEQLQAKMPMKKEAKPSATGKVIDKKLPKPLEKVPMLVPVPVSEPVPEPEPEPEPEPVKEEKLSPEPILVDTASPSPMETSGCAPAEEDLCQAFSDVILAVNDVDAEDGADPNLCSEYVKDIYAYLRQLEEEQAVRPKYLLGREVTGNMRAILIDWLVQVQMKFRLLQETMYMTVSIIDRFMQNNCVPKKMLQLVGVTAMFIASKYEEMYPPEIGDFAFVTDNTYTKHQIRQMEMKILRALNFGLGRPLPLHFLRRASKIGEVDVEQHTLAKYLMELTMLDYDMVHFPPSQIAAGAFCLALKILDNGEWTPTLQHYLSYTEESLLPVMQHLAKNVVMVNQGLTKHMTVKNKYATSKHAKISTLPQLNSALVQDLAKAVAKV
Sequence of Cyclin-dependent kinase 1/cyclin B (Homo sapiens, UniProt O95067+P06493+P14635+Q8WWL7) (Q8WWL7 whole entry): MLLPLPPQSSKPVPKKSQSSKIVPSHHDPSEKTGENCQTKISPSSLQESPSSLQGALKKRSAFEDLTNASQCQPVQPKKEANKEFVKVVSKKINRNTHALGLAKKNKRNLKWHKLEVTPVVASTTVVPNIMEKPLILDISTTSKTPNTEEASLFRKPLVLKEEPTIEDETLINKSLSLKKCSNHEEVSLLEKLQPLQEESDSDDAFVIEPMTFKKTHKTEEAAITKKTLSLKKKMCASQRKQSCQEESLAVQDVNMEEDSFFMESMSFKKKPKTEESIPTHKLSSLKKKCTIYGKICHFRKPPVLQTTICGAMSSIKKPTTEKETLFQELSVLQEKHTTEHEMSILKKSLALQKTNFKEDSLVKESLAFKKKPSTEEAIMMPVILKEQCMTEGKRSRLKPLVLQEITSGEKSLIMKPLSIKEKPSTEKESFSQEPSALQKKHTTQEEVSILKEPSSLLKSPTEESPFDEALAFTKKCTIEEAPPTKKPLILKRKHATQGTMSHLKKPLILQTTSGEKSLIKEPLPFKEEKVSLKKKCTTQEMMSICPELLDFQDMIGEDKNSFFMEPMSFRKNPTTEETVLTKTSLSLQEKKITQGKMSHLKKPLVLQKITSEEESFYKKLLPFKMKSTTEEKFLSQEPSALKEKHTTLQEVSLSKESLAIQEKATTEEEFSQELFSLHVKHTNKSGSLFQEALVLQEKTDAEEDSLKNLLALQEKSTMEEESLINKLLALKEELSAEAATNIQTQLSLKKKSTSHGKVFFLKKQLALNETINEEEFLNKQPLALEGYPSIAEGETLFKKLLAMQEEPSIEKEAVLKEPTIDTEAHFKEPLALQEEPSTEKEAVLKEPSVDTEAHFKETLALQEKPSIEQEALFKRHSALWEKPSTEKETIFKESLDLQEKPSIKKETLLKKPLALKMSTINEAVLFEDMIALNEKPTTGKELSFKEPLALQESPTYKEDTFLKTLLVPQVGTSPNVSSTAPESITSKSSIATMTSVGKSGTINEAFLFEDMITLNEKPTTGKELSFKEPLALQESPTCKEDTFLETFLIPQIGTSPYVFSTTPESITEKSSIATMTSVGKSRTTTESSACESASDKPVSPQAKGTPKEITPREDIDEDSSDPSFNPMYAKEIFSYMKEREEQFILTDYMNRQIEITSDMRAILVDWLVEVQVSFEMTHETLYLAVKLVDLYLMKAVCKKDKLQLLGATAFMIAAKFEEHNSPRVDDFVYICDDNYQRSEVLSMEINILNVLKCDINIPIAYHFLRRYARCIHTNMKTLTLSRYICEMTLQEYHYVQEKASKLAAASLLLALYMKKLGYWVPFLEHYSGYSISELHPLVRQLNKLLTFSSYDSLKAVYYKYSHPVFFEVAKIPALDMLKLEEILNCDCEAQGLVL
Sequence of Cyclin-dependent kinase 1/cyclin B (Homo sapiens, UniProt O95067+P06493+P14635+Q8WWL7) (O95067 whole entry): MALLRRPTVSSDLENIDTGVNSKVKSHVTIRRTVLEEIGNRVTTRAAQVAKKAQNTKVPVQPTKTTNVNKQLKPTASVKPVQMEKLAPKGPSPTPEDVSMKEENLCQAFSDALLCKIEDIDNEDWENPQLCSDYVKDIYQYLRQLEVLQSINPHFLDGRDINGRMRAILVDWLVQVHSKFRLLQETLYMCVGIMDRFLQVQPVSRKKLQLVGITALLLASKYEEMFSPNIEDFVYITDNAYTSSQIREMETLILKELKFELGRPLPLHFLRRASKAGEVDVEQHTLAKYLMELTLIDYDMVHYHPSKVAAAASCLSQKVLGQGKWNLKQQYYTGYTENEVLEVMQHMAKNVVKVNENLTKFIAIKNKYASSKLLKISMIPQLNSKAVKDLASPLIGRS

[4] = target: T1, ATP-dependent translocase ABCB1; assay: Inhibition of P-glycoprotein, MDR-1, expressed in mouse T-cell lymphoma cell line at 70 uM; assay type: functional, cell-based; method in brief: as §1
Tumor Cell line = assay: Cytostatic activity in performed screen of NCI 60 cell lines, mean graph midpoint; assay type: functional; conditions: Homo sapiens
Method in brief: (§2)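 NCI in vitro antitumour screen across 60 human tumour cell lines, run as a sulforhodamine B protein cytotoxicity assay. Values are log GI50, mean of two determinations. The panel mean-graph midpoint (MG_MID) summarises all 60 lines, and the ovarian IGROV1 line is reported individually.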

IGROV-1 = assay: Inhibition of ovarian cancer IGROVI cell proliferation; assay type: functional; conditions: Homo sapiens; method in brief: as §2
[5] = target: Cyclin-dependent kinase 1/cyclin B (Homo sapiens, UniProt P06493+P14635+Q8WWL7+O95067); assay: Inhibition of Cyclin-dependent kinase 1-cyclin B from M phase starfish (Marthasterias glacialis) oocytes (inactive); assay type: cell-based, Asteroidea; conditions: oocyte
Sequence of Cyclin-dependent kinase 1/cyclin B (Homo sapiens, UniProt P06493+P14635+Q8WWL7+O95067) (P06493 whole entry): as the sequence (P06493 whole entry) above
Sequence of Cyclin-dependent kinase 1/cyclin B (Homo sapiens, UniProt P06493+P14635+Q8WWL7+O95067) (P14635 whole entry): as the sequence (P14635 whole entry) above
Sequence of Cyclin-dependent kinase 1/cyclin B (Homo sapiens, UniProt P06493+P14635+Q8WWL7+O95067) (Q8WWL7 whole entry): as the sequence (Q8WWL7 whole entry) above
Sequence of Cyclin-dependent kinase 1/cyclin B (Homo sapiens, UniProt P06493+P14635+Q8WWL7+O95067) (O95067 whole entry): as the sequence (O95067 whole entry) above

T1 sequence (P08183 whole entry): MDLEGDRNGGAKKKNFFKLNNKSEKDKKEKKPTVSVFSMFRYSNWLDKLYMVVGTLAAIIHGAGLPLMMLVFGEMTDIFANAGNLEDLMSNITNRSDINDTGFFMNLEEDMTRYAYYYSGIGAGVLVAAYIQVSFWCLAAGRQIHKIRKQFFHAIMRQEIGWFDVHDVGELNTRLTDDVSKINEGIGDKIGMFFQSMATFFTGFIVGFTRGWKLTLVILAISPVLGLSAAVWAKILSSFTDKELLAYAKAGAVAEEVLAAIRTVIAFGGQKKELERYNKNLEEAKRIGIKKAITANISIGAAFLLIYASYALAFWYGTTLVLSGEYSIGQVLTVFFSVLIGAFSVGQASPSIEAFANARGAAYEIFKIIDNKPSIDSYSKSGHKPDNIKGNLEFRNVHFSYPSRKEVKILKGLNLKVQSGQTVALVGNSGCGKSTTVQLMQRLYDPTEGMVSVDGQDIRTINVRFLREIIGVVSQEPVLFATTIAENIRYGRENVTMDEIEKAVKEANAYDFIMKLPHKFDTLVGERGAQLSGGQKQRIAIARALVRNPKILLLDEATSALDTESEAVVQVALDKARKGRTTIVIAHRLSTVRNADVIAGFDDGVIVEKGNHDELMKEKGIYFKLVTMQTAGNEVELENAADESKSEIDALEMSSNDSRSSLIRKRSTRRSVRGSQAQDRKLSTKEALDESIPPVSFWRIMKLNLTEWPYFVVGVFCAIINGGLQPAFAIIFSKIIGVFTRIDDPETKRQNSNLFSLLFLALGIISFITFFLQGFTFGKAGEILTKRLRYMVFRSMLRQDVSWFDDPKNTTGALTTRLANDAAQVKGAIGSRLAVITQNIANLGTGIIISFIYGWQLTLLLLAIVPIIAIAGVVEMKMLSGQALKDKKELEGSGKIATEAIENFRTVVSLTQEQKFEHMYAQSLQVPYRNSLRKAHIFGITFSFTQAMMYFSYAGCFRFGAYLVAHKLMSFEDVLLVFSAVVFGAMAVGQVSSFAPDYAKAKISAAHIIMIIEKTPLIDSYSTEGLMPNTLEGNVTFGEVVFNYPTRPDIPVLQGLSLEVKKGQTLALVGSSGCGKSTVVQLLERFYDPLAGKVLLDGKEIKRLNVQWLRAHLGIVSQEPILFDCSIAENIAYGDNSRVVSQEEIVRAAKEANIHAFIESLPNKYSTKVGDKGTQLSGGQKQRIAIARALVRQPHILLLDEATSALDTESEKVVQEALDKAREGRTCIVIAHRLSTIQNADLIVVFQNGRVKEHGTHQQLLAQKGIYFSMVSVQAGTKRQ

Row | Inhibitory activity ratio [1] | inhibition [2] [%] | IC50 [3] [µM] | Inhibitory activity ratio [4] | IC50 [5] | SMILES | GI50 (Tumor Cell line) [µM] | GI50 (IGROV-1) [µM]
1 | 9.5 | 6 | 28.8 | 9.14 |  | CCOC(=O)c1cnc2oc3ccc(O)cc3c2c1-c1ccccc1 | 31.6 | 2.51
2 | 1.18 | 3 |  | 4.77 | Not Active | CCOC(=O)c1cnc2oc3ccc(O)cc3c2c1C | 79.4 | 79.4
3 |  |  |  |  |  | CCOC(=O)c1cnc2oc3ccc(OC(C)=O)cc3c2c1-c1ccccc1 |  | > 100
4 | 1.26 | 15 | 4.2 | 6.74 |  | CC(=O)c1cnc2oc3ccc(O)cc3c2c1-c1ccccc1 | 31.6 | 5.01
5 |  | 10 |  |  | Not Active | CC(=O)c1cnc2oc3ccc(O)cc3c2c1C | > 100 | > 100
